pEC50: −log10 of the molar value.
Key:
Assay type in all cases: functional
[1] = target: Human immunodeficiency virus type 1 reverse transcriptase (Human immunodeficiency virus 1) (UniProt Q72547); assay: Compounds were evaluated for anti-RT activity by MTT dose and % cell / viability was reported at 7 days of culture
Summary of the method: (§1)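 HIV-1 was preincubated with compound at 25 µM for 60 min at 37 °C, pelleted, and added to CEM-C113 cells (1×10^5 cells/mL) for 60 min at 37 °C. Medium was then replaced without compound. At days 7 and 9, viability was read by MTT assay on 100 µL of cell suspension.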

[2] = target: Human immunodeficiency virus type 1 reverse transcriptase (Human immunodeficiency virus 1) (UniProt Q72547); assay: Percent inhibition evaluated for anti-RT activity at 7 days of culture; parameters: concentration or dose not given beside the values; conditions: concentration not given here
Summary of the method: (§2)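 HIV-1 (12 500 CCID50) was preincubated with compound at 25 µM final for 60 min at 37 °C, pelleted by ultracentrifugation and resuspended. RT was measured at once with poly(rA)-oligo(dT) and ³H-dTTP (1 h, 37 °C, cpm). Treated virus was then put on CEM-C113 cells for 60 min and replaced with compound-free medium. Supernatant RT was read at days 7 and 9.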

[3] = target: Human immunodeficiency virus type 1 reverse transcriptase (Human immunodeficiency virus 1) (UniProt Q72547); assay: Percent inhibition evaluated for anti-RT activity at 0 days of culture; parameters: concentration or dose not given beside the values; conditions: concentration not given here; summary of the method: as §2
[4] = target: Human immunodeficiency virus type 1 reverse transcriptase (Human immunodeficiency virus 1) (UniProt Q72547); assay: Compound ability to inhibit the production of HIV reverse transcriptase (RT) in culture supernatant of CEM-CL13 on at 22 days at a concentration 0.2 uM
Summary of the method: (§3)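 CEM-C113 cells in RPMI 1640 with 5% heat-inactivated FCS and polybrene (2 µg/mL) were plated at 1×10^5 cells/mL with compound in PBS, in triplicate, and infected with HIV-1 LAV-Bru. From day 7, every 3–4 days, fresh medium with or without drug was added and 50 µL supernatant was taken for RT microassay. The RT microassay used poly(rA)-oligo(dT) and (methyl-³H)dTTP for 1 h at 37 °C, with TCA precipitation, read as cpm/50 µL.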

[5] = target: Human immunodeficiency virus type 1 reverse transcriptase (Human immunodeficiency virus 1) (UniProt Q72547); assay: Compound ability to inhibit the production of HIV reverse transcriptase (RT) in preinfected PBL (peripheral blood lymphocytes) at 14 days at a concentration 5 uM
Summary of the method: (§4)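 PBL were infected with HIV-1 for 1 h at 37 °C, washed twice, and resuspended in complete medium with 10% interleukin-2 and anti-human α-interferon (1000 units/mL). Cells were plated at 1×10^6 cells/well with or without compound. At each time point, 50 µL supernatant was taken for RT assay ([³H]dTTP incorporation, cpm).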

[6] = test system: CCRF-CEM; assay: Concentration required to reduce the viability of uninfected cells (CEM-CL13) by 50% on day 11.; conditions: Homo sapiens, 264 h, read-out: CD50 (the source's name)
Summary of the method: (§5)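 CEM-C113 cells (1×10^5 cells/mL) were infected with HIV-1 LAV-Bru or mock-infected, with compound dilutions in triplicate, for at least 7 days. Medium with or without drug was renewed every 3–4 days for longer runs. MTT absorbance was read at 540 nm. CD50 = 50% reduction of mock-infected absorbance; ED50 = dose giving 50% protection from CPE. Values are averages of at least two experiments.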

[7] = target: Human immunodeficiency virus type 1 reverse transcriptase (Human immunodeficiency virus 1) (UniProt Q72547); assay: Percent inhibition measured as the production of HIV reverse transcriptase (RT) in culture supernatant of monocytic U937 on at 11 days at a concentration 1 uM
Summary of the method: (§6)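 U937 cells in RPMI 1640 with 5% heat-inactivated FCS, penicillin, streptomycin and polybrene (2 μg/mL), 37 °C, 5% CO2. Infected with HIV-1 LAV-Bru; compounds diluted in PBS. 50 μL supernatant aliquots were assayed for RT: 1 h, 37 °C, pH 7.8, Mg2+, poly(rA)-oligo(dT), [3H]dTTP, TCA-pyrophosphate stop, filter counting. % inhibition = 100 − 100 × (treated cpm / virus-control cpm).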

[8] = target: Human immunodeficiency virus type 1 reverse transcriptase (Human immunodeficiency virus 1) (UniProt Q72547); assay: Compound ability to inhibit the production of HIV reverse transcriptase (RT) in culture supernatant of CEM-CL13 on at 26 days at a concentration 0.2 uM; summary of the method: as §3
[9] = target: Human immunodeficiency virus type 1 reverse transcriptase (Human immunodeficiency virus 1) (UniProt Q72547); assay: Compound ability to inhibit the production of HIV reverse transcriptase (RT) in preinfected PBL (peripheral blood lymphocytes) at 7 days at a concentration 1 uM; summary of the method: as §4
[10] = target: Human immunodeficiency virus type 1 reverse transcriptase (Human immunodeficiency virus 1) (UniProt Q72547); assay: Compound ability to inhibit the production of HIV reverse transcriptase (RT) in culture supernatant of monocytic U937 on at 11 days at a concentration 1 uM
Summary of the method: (§7)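 HIV-1-infected monocytic U937 cultures were kept up to 14 days with compound. Supernatant RT activity was measured as for CEM-C113, as [³H] cpm/50 µL. % inhibition = 100 − 100 × (cpm of treated samples / cpm of control virus).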

[11] = target: Human immunodeficiency virus type 1 reverse transcriptase (Human immunodeficiency virus 1) (UniProt Q72547); assay: Compounds were evaluated for anti-RT activity by MTT dose and %protection was reported at 9 days of culture; summary of the method: as §1
[12] = target: Human immunodeficiency virus type 1 reverse transcriptase (Human immunodeficiency virus 1) (UniProt Q72547); assay: Compound ability to inhibit the production of HIV reverse transcriptase (RT) in culture supernatant of monocytic U937 on at 7 days at a concentration 1 uM; summary of the method: as §7
[13] = target: Human immunodeficiency virus type 1 reverse transcriptase (Human immunodeficiency virus 1) (UniProt Q72547); assay: Compound ability to inhibit the production of HIV reverse transcriptase (RT) in preinfected PBL (peripheral blood lymphocytes) at 10 days at a concentration 1 uM; summary of the method: as §4
[14] = test system: CCRF-CEM; assay: Concentration required to reduce the viability of uninfected cells (CEM-CL13) by 50% on day 22.; conditions: Homo sapiens, 528 h, read-out: CD50 (the source's name); summary of the method: as §5
[15] = target: Human immunodeficiency virus type 1 reverse transcriptase (Human immunodeficiency virus 1) (UniProt Q72547); assay: Compounds were evaluated for anti-RT activity at 7 days of culture; summary of the method: as §2
[16] = target: Human immunodeficiency virus type 1 reverse transcriptase (Human immunodeficiency virus 1) (UniProt Q72547); assay: Compound ability to inhibit the production of HIV reverse transcriptase (RT) in culture supernatant of CEM-CL13 on at 7 days at a concentration 0.2 uM; summary of the method: as §3
[17] = target: Human immunodeficiency virus type 1 reverse transcriptase (Human immunodeficiency virus 1) (UniProt Q72547); assay: Compounds were evaluated for anti-RT activity at 9 days of culture; summary of the method: as §2
[18] = target: Human immunodeficiency virus type 1 reverse transcriptase (Human immunodeficiency virus 1) (UniProt Q72547); assay: Compound ability to inhibit the production of HIV reverse transcriptase (RT) in preinfected PBL (peripheral blood lymphocytes) at 7 days at a concentration 5 uM; summary of the method: as §4
[19] = test system: CCRF-CEM; assay: Concentration that reduced by 50% the HIV induced CPE (cytopathic effect) on day 11.; conditions: Homo sapiens, 264 h, read-out: ED50 (the source's name); summary of the method: as §5
[20] = test system: CCRF-CEM; assay: Concentration required to reduce the viability of uninfected cells (CEM-CL13) by 50% on day 19.; conditions: Homo sapiens, 456 h, read-out: CD50 (the source's name); summary of the method: as §5
[21] = target: Human immunodeficiency virus type 1 reverse transcriptase (Human immunodeficiency virus 1) (UniProt Q72547); assay: Compounds were evaluated for anti-RT activity by MTT dose and %protection was reported at 7 days of culture; summary of the method: as §1
[22] = target: Human immunodeficiency virus type 1 reverse transcriptase (Human immunodeficiency virus 1) (UniProt Q72547); assay: Percent inhibition measured as the production of HIV reverse transcriptase (RT) in culture supernatant of monocytic U937 on at 7 days at a concentration 1 uM; summary of the method: as §6
[23] = target: Human immunodeficiency virus type 1 reverse transcriptase (Human immunodeficiency virus 1) (UniProt Q72547); assay: Compound ability to inhibit the production of HIV reverse transcriptase (RT) in preinfected PBL (peripheral blood lymphocytes) at 21 days at a concentration 5 uM; summary of the method: as §4
[24] = test system: CCRF-CEM; assay: Concentration that reduced by 50% the HIV induced CPE (cytopathic effect) on day 22.; conditions: Homo sapiens, 528 h, read-out: ED50 (the source's name); summary of the method: as §5
[25] = target: Human immunodeficiency virus type 1 reverse transcriptase (Human immunodeficiency virus 1) (UniProt Q72547); assay: Compounds were evaluated for anti-RT activity by MTT dose and %protection was reported at 13 days of culture
[26] = test system: CCRF-CEM; assay: Concentration that reduced by 50% the HIV induced CPE (cytopathic effect) on day 7.; conditions: Homo sapiens, 168 h, read-out: ED50 (the source's name); summary of the method: as §5
[27] = target: Human immunodeficiency virus type 1 reverse transcriptase (Human immunodeficiency virus 1) (UniProt Q72547); assay: Compound ability to inhibit the production of HIV reverse transcriptase (RT) in culture supernatant of monocytic U937 on at 14 days at a concentration 1 uM; summary of the method: as §7

Structure (SMILES) | Cell viability [1] | inhibition [2] | Activity (c.p.m. 50ul-1) [4] | CC50 [6] | inhibition [7] | Activity (c.p.m. 50ul-1) [8] | Activity (c.p.m. 50ul-1) [9] | Activity (c.p.m. 50ul-1) [10] | Protection [11] | Activity (c.p.m. 50ul-1) [12] | Activity (c.p.m. 50ul-1) [13] | CC50 [14] | Activity (c.p.m. 50ul-1) [15] | Activity (c.p.m. 50ul-1) [16] | Activity (c.p.m. 50ul-1) [17] | pEC50 [19] | CC50 [20] | Protection [21] | inhibition [22] | pEC50 [24] | also measured
Cc1cn([C@H]2C[C@H](N=[N+]=[N-])[C@@H](COP(=O)(O)OC[C@H]3OC(O)[C@@H](O)[C@@H](O)[C@@H]3O)O2)c(=O)[nH]c1=O (some centres not stated) | 54% | 62% | 27000 | 28000 nM | 5% | 85000 | 943 | 137000 | 22% | 425000 | 3130 | 24000 nM | 24000 | 3400 | 34000 | 6.70 | 24000 nM | 38% | 0% | 6.22 | inhibition [3]: 0%; Activity (c.p.m. 50ul-1) [5]: 4130; Activity (c.p.m. 50ul-1) [18]: 967; Activity (c.p.m. 50ul-1) [23]: 19500; Protection [25]: 3%; pEC50 [26]: 6.89; Activity (c.p.m. 50ul-1) [27]: 22500
Cc1cn([C@H]2C[C@H](N=[N+]=[N-])[C@@H](CO)O2)c(=O)[nH]c1=O [ZIDOVUDINE] | 100% | 92% | 6400 | 23000 nM | 7% | 28000 | 972 | 134000 | 76% | 36000 | 757 | 22000 nM | 5000 | 1500 | 7500 | 6.92 | 26000 nM | 100% | 85% | 6.35 | Activity (c.p.m. 50ul-1) [5]: 302; Activity (c.p.m. 50ul-1) [18]: 965; Activity (c.p.m. 50ul-1) [23]: 542; Protection [25]: 26%; pEC50 [26]: 6.92; Activity (c.p.m. 50ul-1) [27]: 37000
CCCCCCCCCCCCCCCCOP(=O)(OCCO[C@H]1O[C@H](CO)[C@@H](O)[C@H](O)[C@@H]1O)OCC1OC(n2cc(C)c(=O)[nH]c2=O)CC1N=[N+]=[N-] (some centres not stated) | 41% | 0% | 52000 | 28000 nM | 0% | 61000 | 30200 | 243000 | 4% | 401000 | 60200 | 3400 nM | 81000 | 3900 | 44000 | 6.00 | 3400 nM | 21% | 0% | 5.89 | inhibition [3]: 26%; Protection [25]: 0%; pEC50 [26]: 6.74; Activity (c.p.m. 50ul-1) [27]: 55000
